According to ChEMBL document CHEMBL1649405, “Structure-activity relationships study of 6-chloro-4-(2-chlorophenyl)-3-(2-hydroxyethyl) quinolin-2(1H)-one derivatives as novel non-nucleoside anti-hepatitis B virus agents” (Eur J Med Chem, 2011):
Calls of active or inactive are those of the source. The rule behind the calls is not given here.

Legend:
Hepatitis B virus [1] = assay: Antiviral activity against Hepatitis B virus infected in human HepG2(2.2.15) cells assessed as inhibition of viral surface antigen secretion after 6 days by ELISA; type: functional, organism-based; conditions: HepG2 2.2.15, 144 h
In short: (§1)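 HepG 2.2.15 cells in DMEM with 10% FBS, 37 °C, 5% CO2. Treated for 6 days with refeeding every other day. Culture medium centrifuged at 6000 g to clear debris. HBeAg or HBsAg measured by quantitative ELISA on a microplate reader. IC50 = concentration giving 50% inhibition of secretion. Mean of two independent experiments.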

Hepatitis B virus [2] = assay: Antiviral activity against Hepatitis B virus infected in human HepG2(2.2.15) cells assessed as inhibition of viral e antigen secretion after 6 days by ELISA; type: functional, organism-based; conditions: HepG2 2.2.15, 144 h; in short: as §1
Hepatitis B virus [3] = assay: Antiviral activity against Hepatitis B virus infected in human HepG2(2.2.15) cells assessed as inhibition of viral DNA replication after 6 days by PCR analysis; type: functional, organism-based
In short: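 HepG 2.2.15 cells in DMEM with 10% FBS, 5 mM L-glutamine, penicillin/streptomycin, 37 °C, 5% CO2; seeded 5 × 10^5 per well, medium changed every 2 days. Compound added after 6 days, refed every other day for 6 more days. HBV DNA by real-time PCR against a cloned HBV plasmid standard series. IC50 = 50% inhibition. Mean of two independent experiments.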

[4] = Selectivity index, ratio of CC50 for human HepG2(2.2.15) cells to IC50 for Hepatitis B virus infected in human HepG2(2.2.15) cells assessed as inhibition of viral surface antigen secretion; type: functional
In short: (§2)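 Ratio of CC50 in HepG 2.2.15 cells to the IC50 for HBeAg or HBsAg secretion. Both values come from ELISA and cytotoxicity runs on the same cell line. Each input is the mean of two independent experiments.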

[5] = Selectivity index, ratio of CC50 for human HepG2(2.2.15) cells to IC50 for Hepatitis B virus infected in human HepG2(2.2.15) cells assessed as inhibition of viral e antigen secretion; type: functional; in short: as §2
[6] = Cytotoxicity against human HepG2(2.2.15) cells; type: cell-based
In short: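 HepG 2.2.15 cells in DMEM with 10% FBS, 37 °C, 5% CO2. CC50 = concentration killing 50% of cells. Mean of two independent experiments.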

[7] = Cytotoxicity against human HepG2(2.2.15) cells assessed as cell viability at 0.02 mM after 48 hrs by MTT assay; type: cell-based; conditions: read-out: Activity
Nucleic Acid [8] = assay: Increase of preS1 promoter transcriptional activity in HBV infected in human HepG2(2.2.15) cells transfected with pGL3 at 0.02 mM by luciferase reporter gene assay relative to mock-treated control; type: cell-based; conditions: Hepatitis B virus
In short: (§3)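 HepG2 cells transfected with pGL3-based firefly luciferase constructs carrying HBV promoter or enhancer elements; pGL3 Basic as control, phRL-CMV Renilla as internal control. Treated with 0.02 mM; read by dual-luciferase assay. Fold activity = treated promoter activity / mock-treated activity. Triplicate samples.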

Nucleic Acid [9] = assay: Increase of core/pregenomic factor transcriptional activity in HBV infected in human HepG2(2.2.15) cells transfected with pGL3 at 0.02 mM by luciferase reporter gene assay relative to mock-treated control; type: cell-based; conditions: Hepatitis B virus; in short: as §3
Nucleic Acid [10] = assay: Inhibition of preS2 promoter transcriptional activity in human HepG2 cells transfected with pGL3 at 0.02 mM by luciferase reporter gene assay relative to mock-treated control; conditions: Hepatitis B virus
Nucleic Acid [11] = assay: Increase of X promoter transcriptional activity in HBV infected in human HepG2(2.2.15) cells transfected with pGL3 at 0.02 mM by luciferase reporter gene assay relative to mock-treated control; type: cell-based; conditions: Hepatitis B virus; in short: as §3
Nucleic Acid [12] = assay: Increase of enhancer 2 transcriptional activity in HBV infected in human HepG2(2.2.15) cells transfected with pGL3 at 0.02 mM by luciferase reporter gene assay relative to mock-treated control; type: cell-based; conditions: Hepatitis B virus; in short: as §3
[13] = Cytotoxicity against human HepG2(2.2.15) cells assessed as cell viability at 0.02 mM after 72 hrs by MTT assay; type: cell-based; conditions: read-out: Activity
Nucleic Acid [14] = assay: Increase of enhancer 1 transcriptional activity in HBV infected in human HepG2(2.2.15) cells transfected with pGL3 at 0.02 mM by luciferase reporter gene assay relative to mock-treated control; type: cell-based; conditions: Hepatitis B virus; in short: as §3
[15] = Hepatitis B virus, HepG2 2.2.15, 144 h, read-out: IC50

SMILES | IC50 (Hepatitis B virus [1]) | IC50 (Hepatitis B virus [2]) | IC50 (Hepatitis B virus [3]; hepg2 2.2.15) | Selectivity Index [4] | Selectivity Index [5] | CC50 [6] | IC50 (Hepatitis B virus [3]; [15]) | viability at 48 h, 20 µM [7] | fold change (FC) (Nucleic Acid [8]) | fold change (FC) (Nucleic Acid [9]) | inhibition (Nucleic Acid [10]) | fold change (FC) (Nucleic Acid [11]) | fold change (FC) (Nucleic Acid [12]) | viability at 72 h, 20 µM [13] | fold change (FC) (Nucleic Acid [14])
COc1ccccc1/C=C/C(=O)OCCc1c(-c2ccccc2Cl)c2cc(Cl)ccc2[nH]c1=O | 61 µM | 24 µM | Not Active | 13 | 32 | 770 µM |  |  |  |  |  |  |  |  | 
COc1cccc(/C=C/C(=O)OCc2c(-c3ccccc3Cl)c3cc(Cl)ccc3[nH]c2=O)c1 | 11 µM | 18 µM |  | >170 | >100 | > 1800 µM | 160 µM |  |  |  |  |  |  |  | 
O=C(/C=C/c1ccc2c(c1)OCO2)OCCc1c(-c2ccccc2Cl)c2cc(Cl)ccc2[nH]c1=O | 150 µM | 220 µM |  | >8.1 | >5.4 |  | 160 µM |  |  |  |  |  |  |  | 
COc1ccc(/C=C/C(=O)OCCc2c(-c3ccccc3Cl)c3cc(Cl)ccc3[nH]c2=O)cc1 | 490 µM | 48 µM | Not Active | >2.5 | >25 | > 1200 µM |  |  |  |  |  |  |  |  | 
COc1cccc(/C=C/C(=O)OCCc2c(-c3ccccc3Cl)c3cc(Cl)ccc3[nH]c2=O)c1 | 10 µM | 26 µM |  | >135 | >51 | > 1300 µM | 45 µM | 95.2% | 4 | 4 | Active | 4 | 14 | 80.4% | 12
O=C(/C=C/c1cccc(F)c1)OCCc1c(-c2ccccc2Cl)c2cc(Cl)ccc2[nH]c1=O | 33 µM | 27 µM |  | >48 | >58 | > 1600 µM | 110 µM |  |  |  |  |  |  |  | 
COc1cccc(/C=C/C(=O)OCCCc2c(-c3ccccc3Cl)c3cc(Cl)ccc3[nH]c2=O)c1 | 20 µM | 28 µM | Not Active | >55 | >39 | > 1100 µM |  |  |  |  |  |  |  |  | 
O=C(/C=C/c1cccc(C(F)(F)F)c1)OCCc1c(-c2ccccc2Cl)c2cc(Cl)ccc2[nH]c1=O | 58 µM | 22 µM |  | >24 | >63 | > 1400 µM | 410 µM |  |  |  |  |  |  |  | 
COc1ccc(/C=C/C(=O)OCCc2c(-c3ccccc3Cl)c3cc(Cl)ccc3[nH]c2=O)cc1OC | 21 µM | 57 µM | Not Active | >58 | >21 | > 1200 µM |  |  |  |  |  |  |  |  | 
O=C(/C=C/c1ccc(C(F)(F)F)cc1)OCCc1c(-c2ccccc2Cl)c2cc(Cl)ccc2[nH]c1=O | 230 µM | 19 µM | Not Active | >6.1 | >73 | > 1400 µM |  |  |  |  |  |  |  |  | 
CC(C)C(=O)OCCc1c(-c2ccccc2Cl)c2cc(Cl)ccc2[nH]c1=O | 37 µM | > 62 µM |  | 1.7 | <1 | 62 µM |  |  |  |  |  |  |  |  | 
C=CCn1c(=O)c(CCO)c(-c2ccccc2Cl)c2cc(Cl)ccc21 | 10 µM | 12 µM |  | 2.3 | 1.9 | 23 µM |  |  |  |  |  |  |  |  | 
CCOCC(=O)OCCc1c(-c2ccccc2Cl)c2cc(Cl)ccc2[nH]c1=O | 95 µM | > 130 µM |  | 1.4 | <1 | 130 µM |  |  |  |  |  |  |  |  | 
C/C=C(\C)C(=O)OCCc1c(-c2ccccc2Cl)c2cc(Cl)ccc2[nH]c1=O | 58 µM | 62 µM |  | 6.1 | 5.6 | 350 µM |  |  |  |  |  |  |  |  | 
O=C(CCC1CCCCC1)OCCc1c(-c2ccccc2Cl)c2cc(Cl)ccc2[nH]c1=O | 85 µM | 110 µM |  | 1.9 | 1.5 | 160 µM |  |  |  |  |  |  |  |  | 
